# Assay results taken from the M2OR odorant receptor database.
# Where a chain is given by its changes, count along the chain named.
# Legend:
# Conditions in all cases: stereoisomer not certain
# OR8I2 (Homo sapiens) = target: T1, OR8I2 (Homo sapiens) (UniProt Q8N0Y5)
# T1 sequence (whole entry): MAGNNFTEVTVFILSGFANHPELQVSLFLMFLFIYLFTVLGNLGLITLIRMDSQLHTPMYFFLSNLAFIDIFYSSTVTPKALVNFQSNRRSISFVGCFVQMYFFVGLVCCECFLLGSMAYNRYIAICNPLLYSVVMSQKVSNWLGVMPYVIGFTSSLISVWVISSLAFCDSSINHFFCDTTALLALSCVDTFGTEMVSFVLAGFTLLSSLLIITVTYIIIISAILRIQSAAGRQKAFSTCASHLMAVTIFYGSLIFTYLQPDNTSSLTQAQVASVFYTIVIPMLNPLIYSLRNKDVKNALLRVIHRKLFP
# Method in brief: (§1)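 Each receptor–molecule pair is labelled responsive or non-responsive (inactive) according to whether the original authors judged the measured signal statistically different from baseline. The data were taken from the main text and supplementary material of published papers and checked for typos and inconsistencies. Assay methods differed by source, with transient luciferase assays in mammalian cell lines being common.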
# OR8J1 (Homo sapiens) = target: T2, OR8J1 (Homo sapiens) (UniProt Q8NGP2)
# T2 sequence (whole entry): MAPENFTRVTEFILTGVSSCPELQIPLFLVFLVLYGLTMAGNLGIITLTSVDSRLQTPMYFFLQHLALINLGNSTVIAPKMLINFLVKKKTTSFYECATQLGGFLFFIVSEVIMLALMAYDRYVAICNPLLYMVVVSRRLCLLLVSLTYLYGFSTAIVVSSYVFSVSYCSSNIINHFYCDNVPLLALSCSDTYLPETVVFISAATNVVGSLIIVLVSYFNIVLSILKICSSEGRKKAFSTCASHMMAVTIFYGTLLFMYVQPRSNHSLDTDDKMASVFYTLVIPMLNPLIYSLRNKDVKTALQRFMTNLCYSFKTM
# Method in brief: as §1
# OR8J3 (Homo sapiens) = target: T3, OR8J3 (Homo sapiens) (UniProt Q8NGG0)
# T3 sequence (whole entry): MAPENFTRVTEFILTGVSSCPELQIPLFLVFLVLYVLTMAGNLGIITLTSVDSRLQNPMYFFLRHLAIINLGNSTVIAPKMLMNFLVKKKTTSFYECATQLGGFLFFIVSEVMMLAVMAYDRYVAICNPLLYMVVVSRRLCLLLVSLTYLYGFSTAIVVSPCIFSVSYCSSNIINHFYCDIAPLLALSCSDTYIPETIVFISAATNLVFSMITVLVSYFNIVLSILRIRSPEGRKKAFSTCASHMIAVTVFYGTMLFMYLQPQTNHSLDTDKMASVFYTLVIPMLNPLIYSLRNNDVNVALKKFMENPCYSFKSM
# Method in brief: as §1
# OR8K1 (Homo sapiens) = target: T4, OR8K1 (Homo sapiens) (UniProt Q8NGG5)
# T4 sequence (whole entry): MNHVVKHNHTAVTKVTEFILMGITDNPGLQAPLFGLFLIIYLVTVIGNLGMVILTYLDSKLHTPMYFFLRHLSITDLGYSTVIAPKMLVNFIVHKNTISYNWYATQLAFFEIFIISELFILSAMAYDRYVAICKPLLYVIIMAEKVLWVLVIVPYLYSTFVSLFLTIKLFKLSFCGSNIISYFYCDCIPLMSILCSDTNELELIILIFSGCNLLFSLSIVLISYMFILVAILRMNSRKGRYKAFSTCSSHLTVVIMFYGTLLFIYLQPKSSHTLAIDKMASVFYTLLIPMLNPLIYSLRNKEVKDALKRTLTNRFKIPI
# Method in brief: as §1
# OR8K3 (Homo sapiens) = target: T5, OR8K3 (Homo sapiens) (UniProt Q8NH51)
# T5 sequence (whole entry): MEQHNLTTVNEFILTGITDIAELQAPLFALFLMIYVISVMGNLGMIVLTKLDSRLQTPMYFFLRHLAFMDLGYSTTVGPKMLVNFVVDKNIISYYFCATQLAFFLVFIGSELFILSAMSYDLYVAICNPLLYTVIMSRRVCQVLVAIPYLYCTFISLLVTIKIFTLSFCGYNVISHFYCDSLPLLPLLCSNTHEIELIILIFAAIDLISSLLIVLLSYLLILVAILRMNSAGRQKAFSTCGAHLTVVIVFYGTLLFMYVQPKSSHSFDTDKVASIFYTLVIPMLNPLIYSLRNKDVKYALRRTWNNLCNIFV
# Method in brief: as §1
# OR8K5 (Homo sapiens) = target: T6, OR8K5 (Homo sapiens) (UniProt Q8NH50)
# T6 sequence (whole entry): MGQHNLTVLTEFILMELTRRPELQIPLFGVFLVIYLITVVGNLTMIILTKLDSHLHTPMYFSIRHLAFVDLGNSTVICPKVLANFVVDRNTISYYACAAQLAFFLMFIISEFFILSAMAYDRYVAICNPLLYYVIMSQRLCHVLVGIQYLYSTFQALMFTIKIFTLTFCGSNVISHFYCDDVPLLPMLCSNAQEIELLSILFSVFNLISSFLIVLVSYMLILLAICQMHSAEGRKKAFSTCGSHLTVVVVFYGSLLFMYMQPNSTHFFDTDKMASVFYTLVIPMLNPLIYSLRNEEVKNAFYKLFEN
# Method in brief: as §1
# OR8S1 (Homo sapiens) = target: T7, OR8S1 (Homo sapiens) (UniProt Q8NH09)
# T7 sequence (whole entry): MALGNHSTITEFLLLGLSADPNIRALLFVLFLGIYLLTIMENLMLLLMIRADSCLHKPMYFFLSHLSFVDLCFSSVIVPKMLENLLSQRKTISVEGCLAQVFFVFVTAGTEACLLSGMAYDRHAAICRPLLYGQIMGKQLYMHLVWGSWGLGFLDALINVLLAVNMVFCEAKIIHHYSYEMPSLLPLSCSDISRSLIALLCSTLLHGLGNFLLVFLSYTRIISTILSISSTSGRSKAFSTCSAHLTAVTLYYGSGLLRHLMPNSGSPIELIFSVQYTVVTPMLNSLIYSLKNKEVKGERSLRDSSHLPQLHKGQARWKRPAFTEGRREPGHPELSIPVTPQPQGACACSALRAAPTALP
# Method in brief: as §1
# OR8U1 (Homo sapiens) = target: T8, OR8U1 (Homo sapiens) (UniProt Q8NH10)
# T8 sequence (whole entry): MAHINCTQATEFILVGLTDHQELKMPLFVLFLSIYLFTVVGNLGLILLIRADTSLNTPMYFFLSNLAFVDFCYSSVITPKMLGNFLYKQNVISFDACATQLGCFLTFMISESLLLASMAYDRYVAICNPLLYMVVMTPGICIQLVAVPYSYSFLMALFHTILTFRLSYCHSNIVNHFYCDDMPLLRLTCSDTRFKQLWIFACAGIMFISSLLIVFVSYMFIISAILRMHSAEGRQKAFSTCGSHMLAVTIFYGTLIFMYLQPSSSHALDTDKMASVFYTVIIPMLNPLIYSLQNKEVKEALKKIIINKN
# Method in brief: as §1
# OR8U3 (Homo sapiens) = target: T9, OR8U3 (Homo sapiens) (UniProt Q8NH85)
# T9 sequence (whole entry): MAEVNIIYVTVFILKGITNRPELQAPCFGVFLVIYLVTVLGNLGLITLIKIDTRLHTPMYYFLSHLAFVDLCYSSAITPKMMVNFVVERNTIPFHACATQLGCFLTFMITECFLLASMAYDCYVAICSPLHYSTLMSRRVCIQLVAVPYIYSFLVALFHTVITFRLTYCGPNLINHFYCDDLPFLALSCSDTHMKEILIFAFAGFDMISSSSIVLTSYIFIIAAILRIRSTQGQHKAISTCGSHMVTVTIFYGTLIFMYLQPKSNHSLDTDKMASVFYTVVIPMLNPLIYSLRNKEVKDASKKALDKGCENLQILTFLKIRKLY
# Method in brief: as §1
# OR8U8 (Homo sapiens) = target: T10, OR8U8 (Homo sapiens) (UniProt P0C7N1)
# T10 sequence (whole entry): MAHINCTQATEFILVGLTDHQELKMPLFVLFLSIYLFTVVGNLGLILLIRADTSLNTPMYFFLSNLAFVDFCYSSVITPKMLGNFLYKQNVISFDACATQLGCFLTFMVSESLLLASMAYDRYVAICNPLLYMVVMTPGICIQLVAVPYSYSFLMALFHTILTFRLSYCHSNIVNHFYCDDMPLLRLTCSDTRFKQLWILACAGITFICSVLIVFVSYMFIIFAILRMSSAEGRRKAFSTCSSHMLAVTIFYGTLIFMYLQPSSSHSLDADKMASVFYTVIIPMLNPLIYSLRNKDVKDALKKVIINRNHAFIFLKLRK
# Method in brief: as §1
# OR8U9 (Homo sapiens) = target: T11, OR8U9 (Homo sapiens) (UniProt P0C7N5)
# T11 sequence (whole entry): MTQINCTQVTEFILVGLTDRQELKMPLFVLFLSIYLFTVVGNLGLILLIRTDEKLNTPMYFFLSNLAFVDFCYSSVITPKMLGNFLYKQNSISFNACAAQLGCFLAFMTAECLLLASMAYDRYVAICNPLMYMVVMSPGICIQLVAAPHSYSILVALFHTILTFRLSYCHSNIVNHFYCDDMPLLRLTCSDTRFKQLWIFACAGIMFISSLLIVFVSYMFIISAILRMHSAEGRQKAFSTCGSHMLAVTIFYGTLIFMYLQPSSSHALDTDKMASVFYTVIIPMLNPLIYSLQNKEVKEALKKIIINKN
# Method in brief: as §1
# OR9A2 (Homo sapiens) = target: T12, OR9A2 (Homo sapiens) (UniProt Q8NGT5)
# T12 sequence (whole entry): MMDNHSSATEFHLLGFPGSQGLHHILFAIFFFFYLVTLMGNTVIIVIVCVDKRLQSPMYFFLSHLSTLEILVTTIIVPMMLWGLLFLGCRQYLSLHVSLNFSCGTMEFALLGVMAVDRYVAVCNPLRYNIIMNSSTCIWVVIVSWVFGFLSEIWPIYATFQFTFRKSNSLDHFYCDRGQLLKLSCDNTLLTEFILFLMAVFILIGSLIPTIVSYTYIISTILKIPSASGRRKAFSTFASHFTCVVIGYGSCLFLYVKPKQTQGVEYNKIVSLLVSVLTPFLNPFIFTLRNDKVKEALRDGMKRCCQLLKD
# Method in brief: as §1
# OR8J1 = test system: T13, OR8J1
# T13 sequence (whole entry): T2 sequence (whole entry) with Y120C
# Method in brief: as §1
# OR8J3 E4V = test system: T14, OR8J3 E4V
# T14 sequence (whole entry): T3 sequence (whole entry) with E4V
# Method in brief: as §1
# OR8U9 T2A Q3H Q293R = test system: T15, OR8U9 T2A Q3H Q293R
# T15 sequence (whole entry): T11 sequence (whole entry) with T2A, Q3H, Q293R
# Method in brief: as §1
# OR8U9 = test system: T16, OR8U9
# T16 sequence (whole entry): T11 sequence (whole entry) with Q293R
# Method in brief: as §1
# OR9A2 C304Y = test system: T17, OR9A2 C304Y
# T17 sequence (whole entry): T12 sequence (whole entry) with C304Y
# Method in brief: as §1
# OR8U8 [1] = test system: T18, OR8U8
# T18 sequence (whole entry): T10 sequence (whole entry) with V109I, S112C
# Method in brief: as §1
# OR8U8 [2] = test system: T19, OR8U8; remark: listed apart in the source
# T19 sequence (whole entry): T10 sequence (whole entry) with H20R, V109I, R165C
# Method in brief: as §1
# 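Note: active if original authors judged signal statistically different from baseline.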
Compound,odorant receptor agonist call (OR8I2 (Homo sapiens)),odorant receptor agonist call (OR8J1 (Homo sapiens)),odorant receptor agonist call (OR8J3 (Homo sapiens)),odorant receptor agonist call (OR8K1 (Homo sapiens)),odorant receptor agonist call (OR8K3 (Homo sapiens)),odorant receptor agonist call (OR8K5 (Homo sapiens)),odorant receptor agonist call (OR8S1 (Homo sapiens)),odorant receptor agonist call (OR8U1 (Homo sapiens)),odorant receptor agonist call (OR8U3 (Homo sapiens)),odorant receptor agonist call (OR8U8 (Homo sapiens)),odorant receptor agonist call (OR8U9 (Homo sapiens)),odorant receptor agonist call (OR9A2 (Homo sapiens)),odorant receptor agonist call (OR8J1),odorant receptor agonist call (OR8J3 E4V),odorant receptor agonist call (OR8U9 T2A Q3H Q293R),odorant receptor agonist call (OR8U9),odorant receptor agonist call (OR9A2 C304Y),odorant receptor agonist call (OR8U8 [1]),odorant receptor agonist call (OR8U8 [2])
CC(CO)CS (stereo not given),inactive,inactive,inactive,inactive,inactive,inactive,inactive,inactive,inactive,inactive,inactive,inactive,,,,,,,
O=c1ccc2ccccc2o1,,,,,,inactive,,,active,,,,,,,,,,
CCCCCCC=CCCC=O,inactive,inactive,inactive,inactive,inactive,inactive,inactive,inactive,inactive,inactive,inactive,inactive,inactive,inactive,inactive,inactive,inactive,,
Cc1cnc(C)c(C)n1,inactive,inactive,inactive,inactive,inactive,inactive,inactive,inactive,inactive,,inactive,inactive,inactive,inactive,inactive,inactive,inactive,inactive,inactive
CC1=C(O)C(=O)C(C)O1 (stereo not given),inactive,inactive,inactive,inactive,inactive,inactive,inactive,inactive,inactive,,inactive,inactive,inactive,inactive,inactive,inactive,inactive,inactive,inactive
CCC1OC(=O)C(O)=C1C (stereo not given),inactive,inactive,inactive,inactive,inactive,inactive,inactive,inactive,inactive,,inactive,inactive,inactive,inactive,inactive,inactive,inactive,inactive,inactive
CCCCCC(S)C(C)CO (stereo not given),inactive,inactive,inactive,inactive,inactive,inactive,inactive,inactive,inactive,inactive,inactive,inactive,,,,,,,
CCC1OC(C)=C(O)C1=O (stereo not given),inactive,inactive,inactive,inactive,inactive,inactive,inactive,inactive,inactive,,inactive,inactive,inactive,inactive,inactive,inactive,inactive,inactive,inactive
